In ChEMBL document CHEMBL1134388, “Nonpeptide cholecystokinin-2 receptor agonists” (J Med Chem, 2001):
The source made the active and inactive calls. The rule behind the calls is not given here.

Columns and labels:
[1] = molecular target: T1, Gastrin/cholecystokinin type B receptor (Rattus norvegicus) (UniProt P30553); assay: Antagonistic activity against CCK2 receptor in rat stomach; type: functional, tissue-based
T1 sequence (whole entry): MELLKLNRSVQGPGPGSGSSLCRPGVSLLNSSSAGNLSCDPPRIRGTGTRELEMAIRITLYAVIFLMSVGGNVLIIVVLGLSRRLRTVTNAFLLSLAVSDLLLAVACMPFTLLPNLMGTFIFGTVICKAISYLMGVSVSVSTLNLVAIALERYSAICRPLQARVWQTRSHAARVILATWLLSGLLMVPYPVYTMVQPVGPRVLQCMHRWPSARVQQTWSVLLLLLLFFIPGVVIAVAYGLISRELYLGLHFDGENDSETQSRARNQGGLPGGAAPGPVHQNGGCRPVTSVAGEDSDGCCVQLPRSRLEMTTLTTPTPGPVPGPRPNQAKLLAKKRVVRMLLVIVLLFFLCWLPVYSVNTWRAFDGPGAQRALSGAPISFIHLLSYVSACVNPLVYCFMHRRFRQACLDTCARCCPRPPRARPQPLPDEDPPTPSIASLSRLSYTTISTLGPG

[2] = molecular target: T2, Gastrin/cholecystokinin type B receptor (Mus musculus) (UniProt P56481); assay: Antagonistic activity against CCK2 receptor in mouse cortex assay using [125 I]-BH-CCK-8S; type: functional, tissue-based
T2 sequence (whole entry): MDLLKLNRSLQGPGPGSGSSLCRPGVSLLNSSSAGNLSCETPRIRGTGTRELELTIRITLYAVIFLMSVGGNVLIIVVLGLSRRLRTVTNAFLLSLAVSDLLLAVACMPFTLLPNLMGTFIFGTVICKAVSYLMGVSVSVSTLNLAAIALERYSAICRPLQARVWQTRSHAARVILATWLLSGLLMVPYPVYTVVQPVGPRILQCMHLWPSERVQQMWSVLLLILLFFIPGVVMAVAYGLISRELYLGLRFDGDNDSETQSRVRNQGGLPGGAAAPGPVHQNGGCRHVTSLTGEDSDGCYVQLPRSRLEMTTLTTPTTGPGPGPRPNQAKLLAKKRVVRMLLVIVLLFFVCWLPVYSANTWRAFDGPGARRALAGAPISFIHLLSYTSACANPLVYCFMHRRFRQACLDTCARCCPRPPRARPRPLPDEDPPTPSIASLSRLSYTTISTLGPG
Outline: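 Radioligand competition binding to CCK2 sites in mouse cerebral cortex homogenates against 20 pM [125I]BH-CCK-8S; pKB reported as mean ± SEM from at least three separate experiments.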

[3] = organism: Mus musculus; assay: Effect on acid secretion was determined in isolated,lumen-perfused immature mouse stomach; Acid secretion; type: functional
Outline: (§1)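 Isolated, lumen-perfused mouse stomach; compound applied alone and acid secretion observed, scored as present or absent. Tested as bis(N-methyl-D-glucamine) salts.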

[4] = organism: Mus musculus; assay: Charecterization of agonist response of ligand in mouse stomach bioassay; type: functional
[5] = organism: Mus musculus; assay: Charecterization of agonist response of ligand in mouse stomach bioassay measured as affinity of L-365260; type: functional
[6] = organism: Mus musculus; assay: Effect on acid secretion was determined in isolated,lumen-perfused immature mouse stomach; No acid secretion; type: functional; outline: as §1

SMILES | pKB [1] | pKB [2] | Acid secretion [3] | pA50 [4] | pKB [5] | Kb ([5]; read-out: pA2 (converted)) | Acid secretion [6]
O=C(O)c1cc(NC(=O)[C@H](Cc2ccccc2)NC(=O)c2cc3cc[nH]c3cc2C(=O)NCC23CC4CC(CC(C4)C2)C3)cc(C(=O)O)c1 | 9.9 | 8.96 |  |  |  |  | 
Cn1ccc2cc(C(=O)N[C@@H](Cc3ccccc3)C(=O)Nc3cc(C(=O)O)cc(C(=O)O)c3)c(C(=O)NCC34CC5CC(CC(C5)C3)C4)cc21 (stereo in doubt; 4) [listing 2 of 2 here] |  |  |  | 8.69 | 7.02 |  | 
Cn1ccc2cc(C(=O)N[C@@H](Cc3ccccc3)C(=O)Nc3cc(C(=O)O)cc(C(=O)O)c3)c(C(=O)NCC34CC5CC(CC(C5)C3)C4)cc21 (stereo in doubt; 3) [listing 2 of 2 here] |  |  |  | 8.4 | 7.04 |  | 
CSCC[C@H](NC(=O)[C@H](Cc1c[nH]c2ccccc12)NC(=O)CCNC(=O)OC(C)(C)C)C(=O)N[C@@H](CC(=O)O)C(=O)N[C@@H](Cc1ccccc1)C(N)=O [PENTAGASTRIN] |  |  |  | 7.73 |  | 9.77 nM | 
O=C(O)c1cc(NC(=O)[C@H](Cc2ccccc2)NC(=O)c2cc3[nH]ccc3cc2C(=O)NCC23CC4CC(CC(C4)C2)C3)cc(C(=O)O)c1 | 9.26 | 7.87 |  |  |  |  | inactive

Second part, led by results:

pKB [1] | pKB [2] | SMILES | Acid secretion [3] | pA50 [4] | pKB [5] | Kb ([5]; read-out: pA2 (converted)) | Acid secretion [6]
9.8 | 8.42 | Cn1ccc2cc(C(=O)N[C@@H](Cc3ccccc3)C(=O)Nc3cc(C(=O)O)cc(C(=O)O)c3)c(C(=O)NCC34CC5CC(CC(C5)C3)C4)cc21 (stereo in doubt; 3) [listing 1 of 2 here] | Active |  |  |  | 
6.86 | 7.52 | CCCCn1ccc2cc(C(=O)NCC34CC5CC(CC(C5)C3)C4)c(C(=O)N[C@@H](Cc3ccccc3)C(=O)Nc3cc(C(=O)O)cc(C(=O)O)c3)cc21 | Active |  |  |  | 
8.72 | 8.74 | CC(=O)n1ccc2cc(C(=O)N[C@@H](Cc3ccccc3)C(=O)Nc3cc(C(=O)O)cc(C(=O)O)c3)c(C(=O)NCC34CC5CC(CC(C5)C3)C4)cc21 |  |  |  |  | 
8.99 | 9.43 | Cn1ccc2cc(C(=O)N[C@@H](Cc3ccccc3)C(=O)Nc3cc(C(=O)O)cc(C(=O)O)c3)c(C(=O)NCC34CC5CC(CC(C5)C3)C4)cc21 (stereo in doubt; 4) [listing 1 of 2 here] | Active |  |  |  | 
8.57 | 8.36 | Cn1ccc2cc(C(=O)NCC34CC5CC(CC(C5)C3)C4)c(C(=O)N[C@@H](Cc3ccccc3)C(=O)Nc3cc(C(=O)O)cc(C(=O)O)c3)cc21 | Active | 7.94 |  |  | 
7.35 | 8.44 | CCCCn1ccc2cc(C(=O)N[C@@H](Cc3ccccc3)C(=O)Nc3cc(C(=O)O)cc(C(=O)O)c3)c(C(=O)NCC34CC5CC(CC(C5)C3)C4)cc21 | Active |  |  |  | 
8.95 | 7.6 | Cn1cnc2cc(C(=O)N[C@@H](Cc3ccccc3)C(=O)Nc3cc(C(=O)O)cc(C(=O)O)c3)c(C(=O)NCC34CC5CC(CC(C5)C3)C4)cc21 | Active |  |  |  | 
